Paper PMC12135072 (RSC Medicinal Chemistry, 2025)

Columns and labels:
[1] = test system: MCF7 (ATCC – HTB-22, breast carcinoma); assay: MTT cell viability assay, MCF7; format: cell-based; settings: for IC50: Homo sapiens, MCF7, read-out: IC50 MCF7; for higher potency compared to previously reported fused pyran derivative III: MCF7 IC50 versus III
[2] = test system: A549 (ATCC – CCL-185, lung carcinoma); assay: MTT cell viability assay, A549; format: cell-based; settings: Homo sapiens, A549, read-out: IC50 A549
[3] = test system: HCT116 (ATCC – CCL-247, colon carcinoma); assay: MTT cell viability assay, HCT116; format: cell-based; settings: Homo sapiens, HCT-116, read-out: IC50 HCT116
[4] = test system: MCF-7 cells; assay: Colony formation assay; format: cell-based
[5] = test system: MCF7 spheroids; assay: Spheroid formation assay; format: cell-based; settings: 72 hours of treatment
Summary of the method: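 Agar was liquefied in normal saline, sterilized and cast into 3D molds, which were rinsed with culture medium. MCF7 cells were seeded onto the molds and left 20 min to adhere, then medium with varied test-compound concentrations was added. Spheroid dimensions were tracked by live-cell imaging and compared with untreated controls.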

[6] = test system: MCF7 cells; assay: Cell cycle analysis; format: cell-based; settings: for S phase population / cells in G1 phase / cells in G2 (G2/M) phase: MCF7, 24 hours; for S phase population: compounds at IC50
Summary of the method: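 MCF7 cells were treated with the test compounds for 24 and 48 h, with etoposide as the positive control and 0.1% DMSO as the vehicle. Cells were stained with propidium iodide and their G1, S and G2 distribution was read by flow cytometry. n = 3; two-way ANOVA with Tukey's test.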

[7] = test system: MCF7 cell line; assay: γH2AX labelling for DNA double-strand breaks; format: cell-based; settings: compounds at IC50, etoposide 10 μM
Summary of the method: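 To detect DNA double-strand breaks, MCF7 cells were exposed to the test compounds for 24 and 48 h, with etoposide as the positive control and 0.1% DMSO as the vehicle. γH2AX labelling was quantified by flow cytometry. n = 3; two-way ANOVA with Tukey's test.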

[8] = test system: MCF7 breast cancer cells; assay: Apoptosis, annexin V staining and flow cytometry; format: cell-based
Summary of the method: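 MCF7 cells were exposed to the test compounds for 24 or 48 h, with etoposide (10 μM) as the positive control and 0.1% DMSO as the untreated control. Cells were stained with annexin V and analysed by flow cytometry into live, early apoptotic and late apoptotic fractions.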

[9] = test system: chorioallantoic membrane (CAM) blood vessel formation; assay: Ex ovo chorioallantoic membrane; format: in vivo, chicken; settings: concentration-dependent, over time
[10] = test system: MRC5 (ATCC – CCL-171, human diploid fibroblast cell line)
[11] = test system: MRC5 (ATCC – CCL-171, human diploid fibroblast cell line); assay: cells; settings: MRC5, read-out: IC50 MRC5
[12] = MCF7, 48 hours, compounds at IC50, ETP 10 μM
[13] = MCF7, 24 hours, compounds at IC50
[14] = MCF7, 24 hours, compounds at IC50, etoposide 10 μM
[15] = MCF7, 48 hours, compounds at IC50, etoposide 10 μM

Row | Structure (SMILES) | IC50 [1] | higher potency compared to previously reported fused pyran derivative III [1] | IC50 [2] | IC50 [3] | percentage of colony formation ([4]; MCF-7, compound at IC10) | percentage of colony formation ([4]; MCF-7, compound at IC50) | percentage of colony formation ([4]; MCF-7, compound at IC90) | spheroid size versus untreated control [5] | S phase population [6] | cells in G1 phase ([6]; compounds at IC50, ETP 10 μM) | cells in G2 (G2/M) phase ([6]; compounds at IC50, ETP 10 μM) | G1 phase population [6, 12] | γH2AX levels ([7]; MCF7, 24 hours) | γH2AX levels ([7]; MCF7, 48 hours) | live cells [8, 13] | early apoptotic cells [8, 14] | late apoptotic cells [8, 14] | early apoptotic cells [8, 15] | late apoptotic cells [8, 15] | new blood vessel formation versus untreated controls [9] | also measured
1 | Cc1nccn1-c1ccc(C2C(C#N)=C(N)OC3=C2C(=O)CC(C)(C)C3)cc1 (centres unmarked) [Compound 8a, 2-Amino-7,7-dimethyl-4-(4-(2-methyl-1H-imidazol-1-yl)phenyl)-5-oxo-5,6,7,8-tetrahydro-4H-chromene-3-carbonitrile] | 8.24 ± 0.19 µM | 1.5 fold | 111 ± 4.91 µM | 143 ± 6.35 µM | 94.3 ± 4.04% | 74.3 ± 2.08% | 5.67 ± 4.04% | pronounced reduction in size | 21.11 ± 3.39% | 37.08 ± 5.07% | 30.63 ± 4.35% | 47.08 ± 0.6% | 2.89 ± 0.99 | 20.3 ± 2.74 | 86.4 ± 0.15% | 4.27 ± 0.20% | 7.6 ± 0.01% | 5.89 ± 0.20% | 6.17 ± 0.13% | significant reduction in new blood vessel formation | toxicity to MRC5 (MCR5) cells [10]: nontoxic; IC50 [11]: > 200 µM
2 | Cc1cn(-c2ccc(C3C(C#N)=C(N)OC4=C3C(=O)CC(C)(C)C4)cc2)cn1 (centres unmarked) [Compound 8b, 2-Amino-7,7-dimethyl-4-(4-(4-methyl-1H-imidazol-1-yl)phenyl)-5-oxo-5,6,7,8-tetrahydro-4H-chromene-3-carbonitrile] | 4.22 ± 0.81 µM | 3 fold | 110 ± 4.94 µM | 129 ± 5.79 µM | 97.7 ± 1.53% | 76 ± 2.65% | 15 ± 5% | marked reduction in size | 15.11 ± 2.59% | 41.59 ± 7.44% | 30.79 ± 5.11% | 45.22 ± 0.82% | 4.71 ± 0.75 | 21.62 ± 3.38 | 87.55 ± 0.08% | 2.66 ± 0.12% | 7.87 ± 0.02% | 5.27 ± 0.13% | 9.46 ± 0.22% | significant reduction in new blood vessel formation | G2 (G2/M) phase population [6, 12]: 28.83 ± 0.52%; debris/dead cells ([8]; MCF7, 48 hours, compound at IC50): 0.82 ± 0.30%; live cells [8, 15]: 84.45 ± 0.64%; toxicity to MRC5 (MCR5) cells [10]: nontoxic; IC50 [11]: > 200 µM
